This is a sample that favours compounds with a hit; in the whole collection about 1.5% have one here.
L929 necroptosis – blocks zVAD induced death of L929 cells; L929 zVAD necroptosis rescue, ATP luminescence, 24 h; with zVAD 60 µM; viability rescue, % at 10 µM; actives 0.38% (n = 220,000);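 active = activation, scaled between plate controls, above about 75%, limit read from the data; inactive = activation under that limit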;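 note: 0% = zVAD with DMSO and 100% = DMSO alone without zVAD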
S1P4 antag – antagonists of human S1P4 receptor | inhibition, % at 4.98 µM | AID 1510 | S1P4-expressing cells, antagonist mode, reporter read-out | O95977 | actives 0.26% (n = 220,000); in the data active = inhibition above about 29%;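 note: 0% = wells stimulated with agonist and 100% = vehicle wells without agonist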
Target sequence (O95977 whole entry, looked up): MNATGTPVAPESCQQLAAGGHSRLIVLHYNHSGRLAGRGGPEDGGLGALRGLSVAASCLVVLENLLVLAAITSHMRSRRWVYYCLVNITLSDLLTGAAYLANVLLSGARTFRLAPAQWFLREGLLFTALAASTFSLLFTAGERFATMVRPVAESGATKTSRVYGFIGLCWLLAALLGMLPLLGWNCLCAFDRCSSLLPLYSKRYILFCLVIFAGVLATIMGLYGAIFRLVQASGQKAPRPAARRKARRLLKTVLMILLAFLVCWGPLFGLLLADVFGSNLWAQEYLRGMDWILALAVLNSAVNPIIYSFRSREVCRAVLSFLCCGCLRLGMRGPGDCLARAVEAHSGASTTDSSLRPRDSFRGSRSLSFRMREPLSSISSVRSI
S1P4 ag – activates the human S1P4 receptor. S1P4-expressing cell line, agonist reporter assay. O95977. actives 0.35% (n = 220,000). activation, % at 4.98 µM; in the data active = activation above about 11%;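 note: 0% = DMSO vehicle and 100% = reference agonist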
TNF necrop inh – TNF-alpha cell death inhibition in Jurkat FADD-/- cells; Jurkat FADD-/- TNF necroptosis rescue, ATP luminescence, 24 h; 0 = TNF only, 100 = no-TNF cells; activation (protection from cell death), % at 10 µM; actives 0.068% (n = 220,000); AID 463075;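 active = activation, meaning protection from cell death, of at least 50% relative to plate controls; inactive = activation below 50%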;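 note: necroptosis triggered by 40 ng/mL TNF-alpha added together with compound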
Dynein transport – dynein cargo transport inhibition; 3617.4 mouse cells, GR-EGFP nuclear translocation imaging; test concentration mostly 20 µM; stimulated with dexamethasone, 1 µM; hits give low values; z-score, hits read low; actives 0.47% (n = 220,000);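 active = plate z-score of nuclear minus cytoplasmic receptor signal below a set negative limit, without overly bright fluorescence or cell loss, cut at about -3.5 in these data, passing the limit was not always enough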;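 note: z-score of nuclear minus cytoplasmic ring GR-EGFP intensity difference per well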
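Buffer or medium: tet-free, stripped-serum medium; Also added: dexamethasone, 1.0 µM final; Technique: high-content fluorescence imaging after fixation; Times: 48 h induction, 1 h compound, 30 min dex at 37 °C; Read-out: per-cell GR-EGFP intensity, nucleus versus surrounding cytoplasmic ring, well-averaged.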
Tb hexokinase – T. brucei hexokinase 1 inhibition; recombinant TbHK1, G6PDH-coupled NADH A340; inhibition, % at 10 µM; actives 0.11% (n = 220,000); AID 1430;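 active = inhibition of 50% or more in the single-dose primary screen; inactive = inhibition below 50%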
Dynein confirm – dynein cargo transport inhibition, confirmation. calls only at 20 µM. AID 463116. 3617.4 GR-EGFP nuclear translocation imaging, dexamethasone-induced. actives 69% (n = 1,000). shares compounds with Dynein transport;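 active = inhibition of receptor movement into the nucleus at or above a set limit in both runs, with normal cell brightness and cell count; inconclusive = limit reached in only one run, brightness and count normal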;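 note: dexamethasone at 1 µM final in well for 30 min; nuclear minus cytoplasmic GR-EGFP mean intensity difference in channel 2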
Active calls of the source: *; i = inactive; u = inconclusive; x = no result given; + = active, no number.

SMILES	L929 necroptosis	S1P4 antag	S1P4 ag	TNF necrop inh	Dynein transport	Tb hexokinase	Dynein confirm
COc1cc(/C=C2\COC/C(=C\c3ccc(O)c(OC)c3)C2=O)ccc1O	55	-7	-1	-18	-5.7*	-31	+
Cc1cc(C)n(-c2cccc(F)n2)n1	3	-1	1	1	0.36	-6	x
CCOc1ccc(/C=C/[N+](=O)[O-])c2ccccc12	4	25	3	-15	-3.9*	1	i
CC(=O)Nc1ccc(S(=O)(=O)Nc2cccc(NC(=O)c3ccco3)c2)cc1	1	-6	-1	3	-0.41	0	x
O=C(c1nnsc1S(=O)(=O)c1ccc(Cl)cc1)N1CCOCC1	-2	14	-2	-13	-6*	-5	+
COc1ccc(NC(=O)c2cc(-c3cccnc3)nc3c(C)c(C)ccc23)c(OC)c1	0	-1	1	-16	-0.82	-16	x
Cn1c(=O)c([N+](=O)[O-])c(Cl)c2ccccc21	20	11	3	-6	-6.3*	-6	+
O=C(NCCCN1CCOCC1)c1cc(-c2cccs2)on1	26	15	-2	-8	-0.022	-4	x
CCOC(=O)c1c(NC(=O)/C=C/C(=O)O)sc(C)c1-c1ccc(Cl)cc1	1	9	1	-1	-8.2*	-10	+
COc1ccc(N(C(=O)CCl)C(C(=O)NC2CCCCC2)c2cccnc2)cc1 (configuration not stated)	4	3	2	-13	-5.4*	8	+
O=c1oc2ccccc2n1CSc1nc2ccccc2s1	1	-9	-1	2	-1	2	x
CCC1Oc2ccccc2N(CC(=O)NCc2cccs2)C1=O (configuration not stated)	0	3	1	2	-0.23	-7	x
CC1CCN(CCCNC(=O)c2cc3c(Cl)nc4ccccc4c3s2)CC1	50	-16	0	-8	-0.53	-10	x
O=c1[nH]n(-c2cccc3cccnc23)c(=O)c2ccccc12	2	-25	0	1	-0.83	-5	x
CC(=O)c1ccc(Sc2nnnn2-c2ccccc2)c([N+](=O)[O-])c1	-1	-11	1	-2	-4.3*	14	i
CC1=CC(C)C2(COC(=O)Nc3ccccc3)COC(C)C1C2C (configuration not stated)	68	-10	1	1	-0.77	-2	x
CCN1C/C(=C/c2ccc(OC)c(O)c2)C(=O)/C(=C/c2ccc(OC)c(O)c2)C1	57	17	1	-9	-6.3*	-9	u
COc1ccc(/C=C/c2ccccc2)cc1[C@H]1[C@H]2C=CC[C@@H](C)[C@@H]2C(=O)N1Cc1ccccc1	-1	x	x	-1	-0.1	-30	x
Cc1nc2ccc(S(=O)(=O)NCC(=O)N(C)Cc3ccccc3)cc2s1	0	0	-1	1	0.073	-5	x
COc1cccc(-c2cc3nc4c(c(N5CCC6(CC5)OCCO6)n3n2)CCC4)c1	3	-5	5	-1	0.72	6	x
COc1ccc(CN=CC2=C(O)CNC2=O)cc1	0	-3	0	1	-0.23	25	x
COc1ccc(/C=C(/C(=O)c2cccs2)N2C=CC=CC2=C(C#N)C#N)cc1	57	-18	3	-11	-3.6*	-31	u
C#CC(=O)N(c1ccc(OC)cc1OC)C(C(=O)NC1CCCC1)c1cccs1 (configuration not stated)	1	26	3	-22	-4.4*	-2	+
COc1ccc(C2=CC(=O)N(Nc3ccccc3)C2=O)cc1	-1	19	1	-3	-5.1*	-2	+
COc1ccc(C(=O)OCC(=O)c2ccc(C3CCCCC3)cc2)cc1	0	-14	2	-12	-0.35	3	x
SMILES	L929 necroptosis	S1P4 antag	S1P4 ag	TNF necrop inh	Dynein transport	Tb hexokinase	Dynein confirm
CCCOc1ccc(/C=C/C(=O)N2CCN(c3ccccn3)CC2)cc1	0	2	1	0	0.53	-5	x
Cc1cc(C)n(C(C[N+](=O)[O-])c2ccc(Cl)cc2)n1 (configuration not stated)	-1	18	1	0	-5.6*	-2	i
O=C(NCc1ccccc1)Nc1cccn(Cc2ccccc2)c1=O	0	-7	-1	3	-0.085	15	x
COc1ccccc1N1CCN(S(=O)(=O)c2ccc3c(c2)n(C)c(=O)n3C)CC1	0	1	0	-3	-1.4	2	x
Cc1cc(O)c(C(C[N+](=O)[O-])c2ccc(Cl)cc2)c(=O)o1 (configuration not stated)	0	-6	2	8	-0.53	-18	x
COC(=O)c1cc(=O)n(CCc2ccc(OC)cc2)c(=Nc2ccc(F)c(Cl)c2)s1	-1	-7	0	-2	-4.4*	-16	+
Cc1ccc(OCC(=O)c2ccc(Cl)s2)c([N+](=O)[O-])n1	0	-16	1	-1	-3.9*	0	+
COc1ccc(N/C=C/c2nc(SC)nnc2C)cc1	2	-4	2	-4	-4	-6	i
CN(Cc1ccc(Cl)cc1)C(=O)CCl	0	5	4	-10	-6.2*	2	+
CC(=O)OC1CC[C@@]2(C)C(CCC3C2CC(=O)[C@@]2(C)C3CC3CC(C)=CC(=O)C32)C1 (some centres not stated)	0	-2	-1	-3	-0.45	-4	x
CCN(CC)c1ccc2cc(-c3nc(-c4ccc(OC)cc4)cs3)c(=O)oc2c1	-1	6	2	1	-5.1*	9	+
COc1ccc(CCNc2ccc(N3C(=O)CC(C)C3=O)cc2[N+](=O)[O-])cc1OC (configuration not stated)	5	-11	0	-9	-0.95	-4	x
N#Cc1ccccc1NC(=O)CSc1nnc(-c2ccncc2)o1	1	-10	1	1	-0.053	-5	x
CC1CCN(CCCNC(=O)c2ccc3c(Cl)c4c(nc3c2)CCCC4)CC1	0	0	-2	-10	-5*	6	+
Cn1cc(Br)c(C(=O)Nc2c(F)c(F)c(F)c(F)c2F)n1	1	-10	0	1	0.072	0	x
COc1ccc(N2C3=C(CC4=C2CCCC4=O)C(=O)CCC3)cc1	0	-15	0	-4	-0.41	-5	x
CN(C)CCC(=O)c1cccc(Br)c1	3	-18	0	2	-3.4	4	x
N#C/C(=C/c1ccc(N2CCOCC2)o1)c1ccc(Cl)cc1	1	-8	0	-5	-9.1	-3	i
O=C(O)c1ccc(C=C(c2nc3ccccc3s2)c2nc3ccccc3s2)cc1	8	-8	2	-2	-4.6*	-8	+
CCCn1c(CC)nc([N+](=O)[O-])c1S(=O)(=O)c1ccccc1	3	9	-2	-23	-5.1*	2	+

Screens deposited in PubChem BioAssay by several laboratories.
